Source: ChEMBL document CHEMBL2346655, “Synthesis and in vitro biological evaluation of 2,6,9-trisubstituted purines targeting multiple cyclin-dependent kinases” (Eur J Med Chem, 2013)
Active and inactive are the calls of the source. No cut-off for these calls is given here.

Columns and labels:
[1] = target: T1, CDK9/cyclin T1 (Homo sapiens) (UniProt O60563+P50750); assay: Inhibition of CDK9/CyclinT1 in human HCT116 cells assessed as increase in p21 expression at 1 to 5 uM after 24 hrs by immunoblotting analysis; type: cell-based; conditions: HCT-116
Summary of the method: (§1)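 Immunoblot: cells lysed by harvesting in Laemmli sample buffer, proteins run on SDS-PAGE, electroblotted to nitrocellulose, blocked, primary antibodies overnight, peroxidase-conjugated secondaries, ECL detection by CCD camera. Antibodies included anti-phospho RNA polymerase II (S2), anti-RNA polymerase II (ARNA-3), anti-p53 (DO-1), anti-p21waf1 (118), anti-PCNA.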

K562 [2] = assay: Cell cycle arrest in human K562 cells assessed as accumulation at S phase after 24 hrs by BrdU incorporation assay; type: functional, cell-based
Summary of the method: (§2)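 Sub-confluent cells were exposed to compound for 24 h, then pulse-labeled with 10 μM BrdU for 30 min at 37 °C. After ethanol (70%) fixation and 2 M HCl denaturation, cells were stained with fluorescein anti-BrdU antibody plus propidium iodide. The BrdU-positive S-phase fraction was quantified by flow cytometry (488 nm laser).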

HCT-116 [3] = assay: Induction of apoptosis in human HCT116 cells assessed as decrease in MCL1 level after 24 hrs by immunoblotting analysis; type: functional, cell-based
Summary of the method: (§3)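 Cells were treated for 24 h, harvested directly into Laemmli sample buffer, and run on SDS-PAGE. Proteins were blotted to nitrocellulose, blocked, probed overnight with primary antibodies, then with peroxidase-linked secondaries. Bands were detected by ECL with a CCD camera. PCNA and tubulin served as loading references.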

[4] = target: Cyclin-dependent kinase 5/CDK5 activator 1 (Homo sapiens, UniProt Q00535); assay: Inhibition of CDK5/P35 (unknown origin) using histone H1 as substrate; type: protein-complex assay
Chain of Cyclin-dependent kinase 5/CDK5 activator 1 (Q00535 whole entry): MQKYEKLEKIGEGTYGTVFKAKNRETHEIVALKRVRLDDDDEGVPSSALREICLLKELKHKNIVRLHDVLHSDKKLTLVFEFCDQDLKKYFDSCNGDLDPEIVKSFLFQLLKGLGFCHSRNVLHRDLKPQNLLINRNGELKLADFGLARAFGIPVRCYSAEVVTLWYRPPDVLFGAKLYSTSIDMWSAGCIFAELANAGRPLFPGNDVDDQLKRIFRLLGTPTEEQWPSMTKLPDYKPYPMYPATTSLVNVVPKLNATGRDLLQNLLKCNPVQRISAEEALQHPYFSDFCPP
Chain of Cyclin-dependent kinase 5/CDK5 activator 1 (Q15078 whole entry, further chain): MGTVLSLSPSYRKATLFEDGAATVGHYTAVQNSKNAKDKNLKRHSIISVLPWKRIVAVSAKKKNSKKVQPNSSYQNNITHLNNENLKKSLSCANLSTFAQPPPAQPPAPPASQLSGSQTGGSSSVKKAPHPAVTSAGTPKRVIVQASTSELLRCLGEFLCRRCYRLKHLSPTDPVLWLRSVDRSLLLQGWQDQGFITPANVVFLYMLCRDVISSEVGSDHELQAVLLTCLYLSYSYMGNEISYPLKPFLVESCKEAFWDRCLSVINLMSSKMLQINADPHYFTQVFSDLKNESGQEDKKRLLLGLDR

HCT-116 [5] = assay: Ratio of roscovitine IC50 to compound IC50 for human HCT116 cells; type: functional
Summary of the method: (§4)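 Cytotoxicity IC50s underlying the ratio: cells treated in triplicate with three-fold compound dilutions for 72 h, then Calcein AM added and live-cell fluorescence read at 485/538 nm (ex/em).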

[6] = target: Cyclin-dependent kinase 2/cyclin E1 (Homo sapiens, UniProt P24941); assay: Inhibition of CDK2/Cyclin E (unknown origin) expressed in Sf9 cells using histone H1 as substrate
[7] = target: Cyclin-dependent kinase 7/ cyclin H (Homo sapiens, UniProt P50613); assay: Inhibition of CDK7/CyclinH/MAT1 (unknown origin) using (YSPTSPS)2KK as substrate; type: protein-complex assay
Chain of Cyclin-dependent kinase 7/ cyclin H (P51946 whole entry): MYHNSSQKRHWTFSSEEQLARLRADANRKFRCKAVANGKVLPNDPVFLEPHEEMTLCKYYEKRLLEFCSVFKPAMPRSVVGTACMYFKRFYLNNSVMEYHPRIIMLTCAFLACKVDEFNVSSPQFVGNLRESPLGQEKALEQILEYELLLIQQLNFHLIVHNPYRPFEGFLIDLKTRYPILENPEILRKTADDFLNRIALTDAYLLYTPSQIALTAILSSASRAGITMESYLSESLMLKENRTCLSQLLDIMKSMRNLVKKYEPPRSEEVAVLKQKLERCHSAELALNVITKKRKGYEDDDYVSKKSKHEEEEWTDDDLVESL
Chain of Cyclin-dependent kinase 7/ cyclin H (P50613 whole entry): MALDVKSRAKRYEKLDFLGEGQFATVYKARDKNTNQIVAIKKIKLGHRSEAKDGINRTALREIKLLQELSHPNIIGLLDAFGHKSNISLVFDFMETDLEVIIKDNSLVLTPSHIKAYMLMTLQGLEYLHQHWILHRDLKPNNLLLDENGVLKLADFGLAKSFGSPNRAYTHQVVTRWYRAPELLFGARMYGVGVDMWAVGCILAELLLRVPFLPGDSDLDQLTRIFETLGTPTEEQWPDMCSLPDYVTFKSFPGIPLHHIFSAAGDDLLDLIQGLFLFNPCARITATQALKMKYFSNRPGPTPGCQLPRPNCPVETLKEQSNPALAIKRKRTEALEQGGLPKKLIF
Summary of the method: (§5)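 Buffer was 60 mM HEPES-NaOH pH 7.5, 3 mM MgCl2, 3 mM MnCl2, vanadate, DTT and PEG. Reactions were stopped with H3PO4 and spotted on P-81 paper, which was then washed. Radioactivity was imaged; IC50 taken from dose–response curves.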

HCT-116 [8] = assay: Cell cycle arrest in human HCT116 cells assessed as accumulation at G2/M phase at 0.2 uM after 24 hrs by propidium iodide staining-based flow cytometric analysis (reference value: 19.6%); type: functional
Summary of the method: (§6)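 Sub-confluent cells treated at several concentrations for 24 h, then pulsed with 10 μM BrdU for 30 min at 37 °C before harvest. Cells were PBS-washed, fixed in 70% ethanol, denatured in 2 M HCl and neutralized. Stained with fluorescein anti-BrdU and propidium iodide; DNA content read by flow cytometry with 488 nm excitation.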

G-361 [9] = assay: Ratio of roscovitine IC50 to compound IC50 for human G361 cells; type: functional; summary of the method: as §4
HCT-116 [10] = assay: Cell cycle arrest in human HCT116 cells assessed as accumulation at subG1 phase at 5 uM after 24 hrs by propidium iodide staining-based flow cytometric analysis (reference value: 1.4%); type: functional; summary of the method: as §6
[11] = target: T1, CDK9/cyclin T1 (Homo sapiens); assay: Inhibition of CDK9/CyclinT1 in human ARN8 cells assessed as increase in p53-dependent transcriptional activity at 2 uM after 24 hrs by beta-galactosidase reporter gene assay; type: cell-based
Summary of the method: (§7)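 Arn-8 human melanoma cells stably carrying p53-responsive pRGCΔfoslacZ reporter; 24 h compound exposure, then permeabilized with 0.3% Triton X-100 for 15 min. 4-Methylumbelliferon-β-D-galactopyranoside added (80 μM final); fluorescence read at 355/460 nm (ex/em) after 1 h as β-galactosidase activity.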

[12] = target: Cyclin-dependent kinase 7/ cyclin H (Homo sapiens) (UniProt P51946+P50613); assay: Inhibition of CDK7/CyclinH/MAT1-mediated phosphorylation of RNA polymerase 2 at Ser5 in human HCT116 cells up to 25 uM after 24 hrs by immunoblotting analysis; type: cell-based; conditions: HCT-116
[13] = target: T1, CDK9/cyclin T1 (Homo sapiens); assay: Inhibition of CDK9/CyclinT1-mediated phosphorylation of RNA polymerase 2 at Ser2 in human HCT116 cells up to 25 uM after 24 hrs by immunoblotting analysis; type: cell-based; conditions: HCT-116; summary of the method: as §1
K562 [14] = assay: Induction of apoptosis in human K562 cells assessed as decrease in MCL1 level after 24 hrs by immunoblotting analysis; type: functional, cell-based; summary of the method: as §3
K562 [15] = assay: Ratio of roscovitine IC50 to compound IC50 for human K562 cells; type: functional; summary of the method: as §4
CDK9/cyclin T1 = CDK9/cyclin T1 (Homo sapiens, UniProt P50750); assay: Inhibition of CDK9/CyclinT1 (unknown origin) using (YSPTSPS)2KK as substrate; type: protein-complex assay; summary of the method: as §5
Chain of CDK9/cyclin T1 (O60563 whole entry): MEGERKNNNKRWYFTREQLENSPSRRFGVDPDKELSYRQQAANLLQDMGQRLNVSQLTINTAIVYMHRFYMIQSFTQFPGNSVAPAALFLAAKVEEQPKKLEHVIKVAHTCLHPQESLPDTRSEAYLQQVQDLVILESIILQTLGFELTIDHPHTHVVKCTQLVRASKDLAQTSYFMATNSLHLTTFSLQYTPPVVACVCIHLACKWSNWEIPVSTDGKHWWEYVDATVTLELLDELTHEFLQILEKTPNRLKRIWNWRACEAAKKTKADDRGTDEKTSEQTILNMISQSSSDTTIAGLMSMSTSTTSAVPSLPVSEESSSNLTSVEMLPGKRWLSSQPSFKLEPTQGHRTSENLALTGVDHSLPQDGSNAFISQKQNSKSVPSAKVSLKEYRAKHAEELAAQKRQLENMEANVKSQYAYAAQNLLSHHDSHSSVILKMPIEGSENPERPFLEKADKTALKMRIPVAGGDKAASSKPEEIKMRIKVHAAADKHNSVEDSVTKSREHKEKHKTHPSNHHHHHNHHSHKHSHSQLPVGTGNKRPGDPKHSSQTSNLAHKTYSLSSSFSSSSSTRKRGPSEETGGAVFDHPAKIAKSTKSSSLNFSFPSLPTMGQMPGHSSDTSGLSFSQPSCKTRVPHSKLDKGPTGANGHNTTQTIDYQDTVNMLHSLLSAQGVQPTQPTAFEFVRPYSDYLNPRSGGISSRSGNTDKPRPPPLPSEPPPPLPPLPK
Chain of CDK9/cyclin T1 (P50750 whole entry): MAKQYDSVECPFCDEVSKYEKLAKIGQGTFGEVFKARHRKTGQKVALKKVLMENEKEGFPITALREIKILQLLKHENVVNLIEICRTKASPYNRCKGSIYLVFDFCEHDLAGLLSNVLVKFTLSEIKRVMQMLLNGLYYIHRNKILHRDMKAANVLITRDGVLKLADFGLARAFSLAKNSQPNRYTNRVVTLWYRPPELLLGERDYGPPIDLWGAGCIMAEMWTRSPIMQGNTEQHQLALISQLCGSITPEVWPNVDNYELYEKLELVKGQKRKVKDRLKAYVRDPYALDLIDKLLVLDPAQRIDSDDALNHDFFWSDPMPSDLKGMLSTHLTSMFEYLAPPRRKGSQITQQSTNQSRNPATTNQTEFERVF

G-361 [16] = assay: Cytotoxicity against human G361 cells assessed as reduction in number of viable cells after 72 hrs by fluorescence assay; type: functional, cell-based; conditions: G-361, 72 h
Summary of the method: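 Three-fold compound dilutions tested in triplicate on cultured cells for 72 h. Viable cells detected by adding Calcein AM and reading fluorescence at 485/538 nm (ex/em).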

K562 [17] = assay: Cell cycle arrest in human K562 cells assessed as accumulation at S phase at 0.2 uM after 24 hrs by propidium iodide staining-based flow cytometric analysis (reference value: 38.8%); type: functional; summary of the method: as §6
HCT-116 [18] = assay: Cell cycle arrest in human HCT116 cells assessed as accumulation at S phase at 1 uM after 24 hrs by propidium iodide staining-based flow cytometric analysis (reference value: 31.6%); type: functional; summary of the method: as §6
[19] = target: T1, CDK9/cyclin T1 (Homo sapiens); assay: Inhibition of CDK9/CyclinT1 in human ARN8 cells assessed as increase in p53-dependent transcriptional activity after 24 hrs by beta-galactosidase reporter gene assay; type: cell-based; summary of the method: as §7
K562 [20] = assay: Cell cycle arrest in human K562 cells assessed as accumulation at S phase at 5 uM after 24 hrs by propidium iodide staining-based flow cytometric analysis (reference value: 38.8%); type: functional; summary of the method: as §6
HCT-116 [21] = assay: Cell cycle arrest in human HCT116 cells assessed as accumulation at S phase after 24 hrs by BrdU incorporation assay; type: functional, cell-based; summary of the method: as §2
K562 [22] = assay: Cell cycle arrest in human K562 cells assessed as accumulation at G1 phase at 0.2 uM after 24 hrs by propidium iodide staining-based flow cytometric analysis (reference value: 47.3%); type: functional; summary of the method: as §6
HCT-116 [23] = assay: Cell cycle arrest in human HCT116 cells assessed as accumulation at S phase at 0.2 uM after 24 hrs by propidium iodide staining-based flow cytometric analysis (reference value: 31.6%); type: functional; summary of the method: as §6
K562 [24] = assay: Cell cycle arrest in human K562 cells assessed as accumulation at subG1 phase at 0.2 uM after 24 hrs by propidium iodide staining-based flow cytometric analysis (reference value: 2.4%); type: functional; summary of the method: as §6
K562 [25] = assay: Induction of apoptosis in human K562 cells assessed as change in BCL2 level up to 5 uM after 24 hrs by immunoblotting analysis; type: functional, cell-based; summary of the method: as §3
K562 [26] = assay: Cell cycle arrest in human K562 cells assessed as accumulation at G1 phase at 5 uM after 24 hrs by propidium iodide staining-based flow cytometric analysis (reference value: 47.3%); type: functional; summary of the method: as §6

For CC[C@@H](Nc1nc(NCc2cc(Cl)ccc2O)c2ncn(C(C)C)c2n1)C(C)O (mixture of isomers), the inhibition [1] was “Active”, the Activity (K562 [2]) was “Dose-dependent effect” and the Activity (HCT-116 [3]) was “Dose-dependent effect”. For the same molecule, the IC50 [4] was 71 nM, the “Ratio IC50” value (HCT-116 [5]) was >9 and the IC50 [6] was 13.1 nM. The IC50 [7] was 97 nM, the Activity (HCT-116 [8]) was 23.4% and the “Ratio IC50” value (G-361 [9]) was >9. For the same molecule, the Activity (HCT-116 [10]) was 4.6%, the inhibition [11] was “Active” and the inhibition [12] was “Active”. For the same molecule, the inhibition [13] was “Active”, the Activity (K562 [14]) was “Dose-dependent effect” and the “Ratio IC50” value (K562 [15]) was >9. For the same molecule, the IC50 (CDK9/cyclin T1) was 165 nM, the IC50 (G-361 [16]) was 2300 nM and the Activity (K562 [17]) was 38.5%. The Activity (HCT-116 [18]) was 28.8%, the inhibition [19] was “Dose-dependent effect” and the Activity (K562 [20]) was 27.8%. For the same molecule, the Activity (HCT-116 [21]) was “Dose-dependent effect”, the Activity (K562 [22]) was 34.7% and the Activity (HCT-116 [23]) was 31.1%. For the same molecule, the Activity (K562 [24]) was 2.8%, the Activity (K562 [25]) was “inactive” and the Activity (K562 [26]) was 40.7%.
